# ChEMBL document CHEMBL2016576, “Design, synthesis and structure-activity-relationship of 1,5-tetrahydronaphthyridines as CETP inhibitors” (Bioorg Med Chem Lett, 2012)
# Columns and labels:
# [1] = Clearance in beagle dog at 1 mg/kg, iv and 3 mg/kg, po after 72 hrs; assay type: ADME, organism-based, Canis lupus familiaris; conditions: in vivo
# [2] = Oral bioavailability in beagle dog at 3 mg/kg after 72 hrs; assay type: ADME, organism-based, Canis lupus familiaris; conditions: in vivo
# [3] = test system: aldosterone synthase mRNA; experiment: Induction of aldosterone synthase mRNA level in human NCI-H295 cells by in vitro branched DNA method relative to control; assay type: cell-based; conditions: read-out: FC
# Outline: (§1)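 Human adrenal H295 cells were assayed in vitro. CYP11B2 (aldosterone synthase) and CYP11B1 (cortisol synthase) mRNA were quantified by branched DNA, and induction was expressed relative to untreated control.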
# [4] = biological target: T1, Cholesteryl ester transfer protein (Homo sapiens, UniProt P11597); experiment: Inhibition of CETP in human plasma assessed as reduction in fluorescent intensity by fluorescence analysis
# T1 sequence (P11597 whole entry): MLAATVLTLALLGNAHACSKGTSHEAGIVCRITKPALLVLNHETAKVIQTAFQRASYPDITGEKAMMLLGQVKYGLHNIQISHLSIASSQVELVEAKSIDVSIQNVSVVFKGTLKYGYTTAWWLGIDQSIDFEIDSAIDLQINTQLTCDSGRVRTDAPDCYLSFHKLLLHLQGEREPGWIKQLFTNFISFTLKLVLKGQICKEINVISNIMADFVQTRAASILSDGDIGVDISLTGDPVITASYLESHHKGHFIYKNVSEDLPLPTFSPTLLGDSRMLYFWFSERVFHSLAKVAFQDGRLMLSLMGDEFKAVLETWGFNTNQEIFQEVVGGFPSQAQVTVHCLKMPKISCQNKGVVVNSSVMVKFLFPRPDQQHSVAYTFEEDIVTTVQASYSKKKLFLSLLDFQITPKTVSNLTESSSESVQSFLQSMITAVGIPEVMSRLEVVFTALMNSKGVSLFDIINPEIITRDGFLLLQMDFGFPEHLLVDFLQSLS
# Mus musculus [5] = experiment: Increase in HDL-cholesterol level in transgenic mouse harboring human CETP/human ApoA1 gene at 30 mg/kg, po measured after 8 hrs; assay type: functional
# Outline: (§2)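 Male hCETP/hApoA1 heterozygous dual transgenic mice given 30 mg/Kg orally in corn oil (79.5%)/oleic acid (20%)/labrafil (0.5%); blood taken over an 8 h time course; serum tested ex vivo for CETP activity and in vivo serum HDL-c measured.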
# [6] = Clearance in Sprague-Dawley rat at 1 mg/kg, iv and 3 mg/kg, po after 72 hrs; assay type: ADME, organism-based; conditions: in vivo
# Mus musculus [7] = experiment: Ex-vivo inhibition of CETP activity in transgenic mouse harboring human CETP/human ApoA1 gene at 30 mg/kg, po measured after 8 hrs; assay type: functional; outline: as §2
# [8] = Oral bioavailability in cynomolgus monkey at 3 mg/kg after 72 hrs; assay type: ADME, organism-based, Macaca fascicularis; conditions: in vivo
# [9] = Clearance in cynomolgus monkey at 1 mg/kg, iv and 3 mg/kg, po after 72 hrs; assay type: ADME, organism-based, Macaca fascicularis; conditions: in vivo
# [10] = Oral bioavailability in Sprague-Dawley rat at 3 mg/kg after 72 hrs; assay type: ADME, organism-based; conditions: in vivo
# cortisol synthase mRNA = experiment: Induction of cortisol synthase mRNA level in human NCI-H295 cells by in vitro branched DNA method relative to control; assay type: cell-based; conditions: read-out: FC; outline: as §1
# [11] = Induction of cortisol synthase mRNA level in human NCI-H295 cells by in vitro branched DNA method; assay type: cell-based
Structure (SMILES),clearance [1] [mL/min/kg],bioavailability [2] [%],fold induction [3],IC50 [4] [nM],Activity (Mus musculus [5]) [%],clearance [6] [mL/min/kg],inhibition in vivo at 30 mg/kg (Mus musculus [7]) [%],bioavailability [8] [%],clearance [9] [mL/min/kg],bioavailability [10] [%],fold induction (cortisol synthase mRNA),Activity [11]
CC[C@@H]1C[C@H](N(Cc2cc(C(F)(F)F)cc(C(F)(F)F)c2)c2nnn(C)n2)c2nc(C(F)(F)F)ccc2N1C(=O)OC(C)C,1.5,49,10,23,134,5.5,91.6,18,0.7,31,10,
CC[C@@H]1C[C@H](N(Cc2cc(C(F)(F)F)cc(C(F)(F)F)c2)c2nnn(C)n2)c2nc(C)ccc2N1C(=O)OC(C)C,,,,22,147.8,16.4,105,32,2.2,18,,
CCOC(=O)N1c2ccc(C(F)(F)F)cc2[C@@H](N(Cc2cc(C(F)(F)F)cc(C(F)(F)F)c2)C(=O)OC)C[C@H]1CC [TORCETRAPIB],,,,,,,,,,,,Toxic
